RGS4 inh: human RGS4 inhibition; actives 0.45% (n = 310,000); P49798; AID 463165; HEK293 M3R/RGS4 inducible, Fluo-4 calcium flux; active compounds read high; triggered by carbachol at its EC20; B-score at 10 µM;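 active = B-score, a plate-corrected calcium signal, over three deviations above library mean, with baseline fluorescence within five deviations of library mean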;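 note: RGS4 expression induced by doxycycline in cells with stable M3 receptor; B-score is computed from the integrated fluorescence ratio over baseline after carbachol; higher B-score means a larger calcium signal and so more RGS4 inhibition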
Target sequence (P49798 whole entry, looked up): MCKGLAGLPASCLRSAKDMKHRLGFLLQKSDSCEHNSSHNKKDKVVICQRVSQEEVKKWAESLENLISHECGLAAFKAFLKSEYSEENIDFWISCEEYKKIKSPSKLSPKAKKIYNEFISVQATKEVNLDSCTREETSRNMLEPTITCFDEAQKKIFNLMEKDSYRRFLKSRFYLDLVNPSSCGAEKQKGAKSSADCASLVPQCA
RGS4 act: potentiators or activators of RGS4. HEK293 M3R/inducible RGS4, carbachol calcium flux Fluo4; active compounds read low. B-score at 10 µM. actives 0.92% (n = 310,000). AID 463111;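 active = B-score of the integrated calcium signal more than 4 SD below the library mean, with starting fluorescence not abnormally high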;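 note: negative B-score means reduced calcium response which marks RGS4 activation or potentiation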
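test system = HEK293 cells with stable M3R and inducible RGS4 | schedule = recording 10 s baseline at 1 Hz, 100 s post-agonist | technique = Fluo4-AM (2 µM) calcium-flux fluorescence, kinetic read | measure = Agonist-evoked peak-minus-minimum fluorescence over baseline, integrated ratio, B score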
MrgX1 PAM: allosterically activates human MrgX1 receptor signaling | MrgX1-HEK293, Fluo-4 calcium flux, FDSS; active compounds read high | B-score at 10 µM | actives 0.63% (n = 310,000);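 active = plate-corrected calcium response at least 3 library SD above typical, normal starting fluorescence, not activating the receptor alone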;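 note: compound read alongside a low EC10 to EC30 dose of BAM8-22 agonist; peak minus trough fluorescence over baseline measured at the second addition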
Target sequence (Q96LB2 whole entry, looked up): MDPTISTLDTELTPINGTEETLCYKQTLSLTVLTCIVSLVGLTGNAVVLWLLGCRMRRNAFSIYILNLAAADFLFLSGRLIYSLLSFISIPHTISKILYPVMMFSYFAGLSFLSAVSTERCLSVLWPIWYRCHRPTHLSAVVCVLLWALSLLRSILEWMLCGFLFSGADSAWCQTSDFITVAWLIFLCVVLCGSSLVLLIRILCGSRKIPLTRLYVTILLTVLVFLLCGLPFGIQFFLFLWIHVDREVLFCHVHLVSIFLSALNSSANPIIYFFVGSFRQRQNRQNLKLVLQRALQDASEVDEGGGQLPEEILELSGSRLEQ
MrgX1 antag: human MrgX1 receptor antagonism, primary screen; Q96LB2; MRGX1-HEK293 calcium flux, Fluo-4, BAM8-22 antagonism; active compounds read low; B-score at 10 µM; actives 1.3% (n = 310,000); AID 588676;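 active = calcium-response B-score plate-corrected more than 3 library SD below zero, starting fluorescence within 5 deviations, no agonist response on first addition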;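 note: peak minus trough fluorescence over baseline after final BAM8-22 challenge near maximal dose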
MrgX1 ag: agonists of human MrgX1 receptor | MrgX1-HEK293 cells, Fluo-4 calcium fluorescence, agonist mode; active compounds read high | B-score at 10 µM | actives 0.44% (n = 310,000);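 active = calcium response B-score plate-corrected fluorescence ratio at least 3 library SD, with starting fluorescence B-score inside 5 SD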
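Material: MrgX1-expressing HEK293 cells; input: 15,000 cells per well; doses: test compound given as first of three sequential additions; schedule: overnight plating before 1 h dye loading; technique: Fluo-4 NW calcium-flux fluorescence, kinetic read; evaluation: baseline-normalised fluorescence change ratio, B-scored; control set: plate-wise positive and negative controls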
MrgX1 ag reconf: reconfirmed activator of human MrgX1 receptor signaling | shares compounds with MrgX1 ag | MrgX1-HEK293, Fluo-4 calcium fluorescence, FDSS | activation, % at 10 µM | actives 78% (n = 600);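 active = calcium signal rise, corrected for plate position, at least 3 library SD high, with starting brightness within 5 such deviations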
HEK293 Ca flux: activity in parental HEK293 cells lacking MrgX1 | shares compounds with MrgX1 antag | Fluo-4 calcium fluorescence, FDSS | fluorescence ratio F(max-min)/F0 at 10 µM | actives 2% (n = 4,000) | AID 624111;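 active = duplicate-averaged calcium fluorescence ratio at least three times the standard deviation of buffer wells, a nonspecific response in parental cells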
HEK293 Ca counter: counter-screen for MrgX1 allosteric activators: effect in parental HEK293 cells | actives 0.4% (n = 4,000) | AID 624114 | shares compounds with MrgX1 antag | parental HEK293 calcium flux, Fluo-4 fluorescence ratio; active compounds read high | fluorescence ratio F(max-min)/F0 at 10 µM;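 active = calcium fluorescence ratio, averaged over duplicates, at least 3 SD of the buffer-well ratio, meaning a nonspecific response in receptor-free cells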;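 note: untransfected parental HEK293 lacking MrgX1 used as counterscreen for MrgX1 allosteric activators; fluorescence change taken during the second addition on a kinetic imager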
HEK293 Ca cntr2: activity in parental HEK293 cells lacking MrgX1 receptor; shares compounds with MrgX1 antag; Fluo-4 calcium fluorescence (FDSS); active compounds read high; fluorescence ratio F(max-min)/F0 at 10 µM; actives 8.7% (n = 4,000);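 active = calcium fluorescence ratio at least three times the spread of buffer wells, meaning a non-specific response in parental cells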
* = called active by the depositor; i = inactive; x = not tested or not shown. Most compounds without a hit are left out; they make up all but 3.5% or so of the library.

SMILES	RGS4 inh	RGS4 act	MrgX1 PAM	MrgX1 antag	MrgX1 ag	MrgX1 ag reconf	HEK293 Ca flux	HEK293 Ca counter	HEK293 Ca cntr2
COc1cccc(-c2nc(CS(=O)CC(=O)NC3CCCCC3)c(C)o2)c1 (stereo not given)	i	i	i	i	i	x	x	x	x
CCC(C)n1c(=N)c(C#N)cc2c(=O)n3ccccc3nc21 (stereo not given)	i	i	i	i	26*	i	i	i	i
CC(C)/C=C1\CC/C(=C\c2ccc(N(C)C)cc2)C1=O	i	i	i	i	101*	i	0.015*	i	141*
CCN(C(=O)Cc1c(C(=O)O)n(C)c2ccccc12)c1cc(OC)ccc1OC	i	i	i	i	i	x	x	x	x
CC(=O)N1c2ccc(S(=O)(=O)N3CCC(C(=O)Nc4cccc(C(F)(F)F)c4)CC3)cc2CC1C (stereo not given)	i	i	i	i	i	x	x	x	x
CCn1c(C)nc2cc(C(=O)NNC(=S)Nc3ccccc3)ccc21	i	i	i	i	i	x	x	x	x
CCc1ccc(C2NC(=O)c3ccccc3O2)cc1 (stereo not given)	i	i	i	i	i	x	x	x	x
O=C(O)C/C(=C\c1cc(Cl)c2c(c1)OCO2)c1nc2ccccc2s1	i	i	i	i	35*	91%*	i	i	i
CCOC(=O)c1cc2c(ccn2C)n1Cc1ccc(C#N)cc1	i	i	i	i	27*	132%*	i	i	i
COc1ccc(C(=O)NC(=S)NNC(=O)c2ccc(C)cc2)cc1	i	-7.3*	i	i	149*	659%*	i	i	133*
Cc1cccc(CCN2C(Nc3ccccc3)=NC[C@@H]2CC(C)C)c1	x	x	i	i	114*	586%*	i	i	101*
COc1cc(CC(=O)NCC(C)(C)N2CCOCC2)cc(OC)c1OC	i	i	i	i	i	x	x	x	x
O=C(NC(=S)NNC(=O)c1ccco1)c1ccc(Br)cc1	i	i	i	i	135*	543%*	i	i	98*
COc1ccc(NC(=O)c2ccc(-n3cncn3)c([N+](=O)[O-])c2)cc1OC	i	i	i	i	i	x	x	x	x
COc1ccc(-c2[nH]c(-c3ccccc3)nc2SCC(=O)NC2CCCC2)cc1	i	i	i	i	29*	208%*	i	i	46*
COc1ccc(OC)c(C(C)NC(=O)c2ccc(Br)cc2)c1 (stereo not given)	i	i	i	i	i	x	x	x	x
Cc1cc(C)n(-c2nc(C)nc(NCc3ccccc3)n2)n1	i	i	i	i	34*	130%*	i	i	i
CCc1nnc(NC(=O)CCC(=O)NC2CC2)s1	i	i	i	i	i	x	x	x	x
O=C1/C(=C\c2ccco2)SC(=S)N1Cc1ccccc1	i	i	i	i	i	x	x	x	x
COc1ccc(CCN=C(N)NS(=O)(=O)c2cc(F)ccc2F)cc1	i	i	i	i	i	x	x	x	x
CCOc1c(Cl)cc(C(=O)Nc2ccccc2C(=O)O)cc1Cl	i	i	i	i	48*	78%*	i	i	i
Cc1ccccc1Nc1nc(N)nc(CSc2n[nH]c(N)n2)n1	i	i	i	i	i	x	x	x	x
Cc1cccc(CCN2CCN=C2Nc2ccccc2)c1	x	x	i	i	50*	278%*	i	i	67*
COc1ccc(C(C)=O)cc1CSC(=N)N	i	i	i	i	47*	240%*	i	i	i
CN(CC(=O)Nc1ncn[nH]1)S(=O)(=O)c1ccc(Cl)cc1	i	i	i	i	i	x	x	x	x
SMILES	RGS4 inh	RGS4 act	MrgX1 PAM	MrgX1 antag	MrgX1 ag	MrgX1 ag reconf	HEK293 Ca flux	HEK293 Ca counter	HEK293 Ca cntr2
COC(=O)c1c(Cl)c2n3ccccc3c(C)c(-c3ccccc3)c-2c1C(=O)OC	i	i	i	i	27*	i	i	i	i
O=c1c2cc(Br)ccc2nc(-c2ccc(Cl)cc2)n1O	i	i	i	i	143*	661%*	i	i	129*
CCc1nc2ccccc2n1Cc1ccc(OC)c(OC)c1	i	i	i	i	41*	i	i	i	i
O=Cc1cnc(N2CCOCC2)nc1	i	i	i	i	i	x	x	x	x
CCOc1ccc(NC(=O)C2CCCN(C)C2)cc1 (stereo not given)	i	i	i	i	i	x	x	x	x
Cc1ccc(C(=O)N/C(=C/C=C\c2ccccc2)C(=O)NCc2ccco2)cc1	i	i	i	i	i	x	x	x	x
CCN1C(=O)/C(=C/c2ccc(N3CCCC3)cc2)NC1=S	i	i	i	i	70*	i	0.02*	i	251*
Nc1c(C(=O)c2ccccc2)sc2snc(SCC(=O)c3ccccc3)c12	i	i	i	i	32*	225%*	0.41*	i	55*
c1ccc(CNc2ncnc3scc(-c4cccs4)c23)nc1	i	i	i	i	27*	160%*	i	i	i
Cc1ccc(C(=O)NC(=S)NNC(=O)c2ccccc2O)cc1	i	i	i	i	i	x	x	x	x
Cc1cc2oc(=O)cc(CN3CCCc4ccccc43)c2cc1C	i	i	i	i	67*	179%*	i	i	i
COc1ccccc1C1CC(c2c(-c3ccccc3)c3cc(Cl)ccc3[nH]c2=O)=NN1S(C)(=O)=O (stereo not given)	x	x	i	i	i	x	x	x	x
CCc1cccc(CC)c1NC(=O)CN1C2CCCC1CC(NC(=O)Nc1cccc(OC)c1)C2 (stereo not given)	i	i	i	i	i	x	x	x	x
Cc1cc(C)cc(NC(=O)Nc2ccc(N3CCCCC3)cc2)c1	i	i	i	i	30*	i	i	i	i

Compound activity (PubChem BioAssay)
